Test results taken from PMC9851031 (ACS Omega, 2023).

Columns and labels:
Format in all cases: in vivo
Swiss albino mice = test: Acute toxicity; details: for number of animals dead/tot number of animals tested: i.p., observed 24 h
In short: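 Albino mice, five per cage, on a 12 h light/dark cycle, fasted overnight. Acute toxic-class testing followed OECD 423. Deaths and signs of toxicity were recorded after dosing to estimate the median lethal dose.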

[1] = tested on: MES-induced seizure in albino mice; test: Maximum electroshock; details: i.p. in mice, 4.0 h; doses 30, 100, 300 mg/kg
In short: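 Albino mice, fasted overnight, received test compound i.p. in PEG-200 at 30, 100 and 300 mg/kg. Electroshock was 60-cycle alternating current, 50 mA for 0.25 s, delivered via ear-clip electrodes, with testing at 0.5 and 4 h after dosing. Protection meant abolition of hind limb tonic extension. The minimum dose protecting more than half of animals (n = 5) was recorded.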

albino mice = test: Rotarod neurotoxicity test; details: doses 30, 100, 300 mg/kg; for neurotoxicity minimum dose: i.p. in mice
In short: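 Albino mice of either sex, housed five per cage on a 12 h light/dark cycle and fasted overnight, were first trained to balance on a 3.2 cm diameter rod turning at 6 rpm. Trained mice then received test compound i.p. in PEG-200 at 30, 100 or 300 mg/kg. Neurotoxicity was scored as failure to stay on the rod for at least 1 min in each of three successive trials.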

mice = test: Antidepressant activity: locomotor activity by actophotometer; details: for depressant effect (in words): actophotometer, 100 mg/kg; for % reduction in locomotor activity / locomotor activity score, after treatment means ± SEM: n = 5, 5 min
In short: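 Actophotometer test in mice. Test compound at 100 mg/kg or diazepam standard was given intraperitoneally. Locomotor activity scores were taken at baseline and after treatment over a 5 min span, n = 5. Percent reduction in locomotor activity was calculated against control. Data are mean ± SEM, analysed by one-way ANOVA with Dunnett's test.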

[2] = tested on: scPTZ-induced seizure in albino mice; test: Subcutaneous pentylenetetrazole; details: Mus musculus, ip, 4 h, read-out: scPTZ minimum dose for antiepileptic potential
In short: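 Overnight-fasted albino mice were dosed i.p. with test compound in PEG-200 at 30, 100 and 300 mg/kg and observed at 0.5 and 4 h. Pentylenetetrazole was injected subcutaneously in the posterior midline. Protection meant no clonic spasm episode lasting 5 s, n = 5 per group. The minimum protective dose was reported.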

[3] = 100 mg/kg, after a few minutes of administration

| Compound | number of animals dead/tot number of animals tested (Swiss albino mice; dosage 5 mg/kg) | number of animals dead/tot number of animals tested (Swiss albino mice; dosage 30 mg/kg) | number of animals dead/tot number of animals tested (Swiss albino mice; dosage 100 mg/kg) | number of animals dead/tot number of animals tested (Swiss albino mice; dosage 300 mg/kg) | HLTE (MES) minimum dose for antiepileptic potential [1] | neurotoxicity minimum dose (albino mice; 0.5 h) | neurotoxicity minimum dose (albino mice; 4.0 h) | acute toxicity observation (Swiss albino mice; [3]) | acute toxicity observation (Swiss albino mice; 300 mg/kg body weight, 24 h) | depressant effect (in words) (mice) | % reduction in locomotor activity (mice; dose 100 mg/kg) | locomotor activity score, after treatment means ± SEM (mice; dose 100 mg/kg) | neurotoxicity (in words) (albino mice) | % reduction in locomotor activity (mice; 4 mg/kg (intraperitoneally)) | locomotor activity score, after treatment means ± SEM (mice; 4 mg/kg (intraperitoneally)) | minimal effective dose [2] |
| --- | --- | --- | --- | --- | --- | --- | --- | --- | --- | --- | --- | --- | --- | --- | --- | --- |
| COc1ccc(-c2nc3ccccc3s2)cc1OCc1nnc(-c2ccc(N)cc2)o1 [6a, 4-[5-(5-Benzothiazol-2-yl-2-methoxy-phenoxymethyl)-[1,3,4]oxadiazol-2-yl]-phenylamine] | 0/3 | 0/3 | 0/3 | 0/3 |  |  |  |  |  |  |  |  |  |  |  |  |
| COc1ccc(-c2nnc(COc3cc(-c4nc5ccccc5s4)ccc3OC)o2)cc1 [6b, 2-{4-Methoxy-3-[5-(4-methoxy-phenyl)-[1,3,4]oxadiazol-2-ylmethoxy]-phenyl}-benzothiazole] | 0/3 | 0/3 | 0/3 | 0/3 | failed to exhibit activity |  |  |  |  |  |  |  |  |  |  |  |
| COc1ccc(-c2nc3ccccc3s2)cc1OCc1nnc(-c2ccc(Br)cc2)o1 [6c, 2-{3-[5-(4-Bromo-phenyl)-[1,3,4]oxadiazol-2-ylmethoxy]-4-methoxy-phenyl}-benzothiazole] | 0/3 | 0/3 | 1/3 | 2/3 | failed to exhibit activity | 300 mg/kg | 300 mg/kg | slight spasmodic behavior | mortality with involuntary movements |  |  |  |  |  |  |  |
| COc1ccc(-c2nc3ccccc3s2)cc1OCc1nnc(-c2ccccc2)o1 [6d, 2-[4-Methoxy-3-(5-phenyl-[1,3,4]oxadiazol-2-ylmethoxy)-phenyl]-benzothiazole] | 0/3 | 0/3 | 0/3 | 2/3 |  |  |  |  | mortality with involuntary movements |  |  |  |  |  |  |  |
| COc1ccc(-c2nc3ccccc3s2)cc1OCc1nnc(Cc2ccccc2)o1 [6e, 2-[3-(5-Benzyl-[1,3,4]oxadiazol-2-ylmethoxy)-4-methoxy-phenyl]-benzothiazole] | 0/3 | 0/3 | 1/3 | 1/3 |  |  |  | slight spasmodic behavior | mortality with involuntary movements |  |  |  |  |  |  |  |
| COc1ccc(-c2nc3ccccc3s2)cc1OCc1nnc(-c2ccc(Cl)cc2)o1 [6g, 2-{3-[5-(4-Chloro-phenyl)-[1,3,4]oxadiazol-2-ylmethoxy]-4-methoxy-phenyl}-benzothiazole] | 0/3 | 0/3 | 0/3 | 1/3 |  |  |  |  | mortality with involuntary movements |  |  |  |  |  |  |  |
| COc1ccc(-c2nc3ccccc3s2)cc1OCc1nnc(-c2ccc([N+](=O)[O-])cc2)o1 [6h, 2-{4-Methoxy-3-[5-(4-nitro-phenyl)-[1,3,4]oxadiazol-2-ylmethoxy]-phenyl}-benzothiazole] | 0/3 | 0/3 | 0/3 | 0/3 |  |  |  |  |  | not depressants | 0.37% | 373.4 ± 3.85^ns | no neurotoxicity |  |  |  |
| COc1ccc(-c2nc3ccccc3s2)cc1OCc1nnc(C(c2ccccc2)c2ccccc2)o1 [6i, 2-[3-(5-Benzhydryl-[1,3,4]oxadiazol-2-ylmethoxy)-4-methoxy-phenyl]-benzothiazole] | 0/3 | 0/3 | 0/3 | 1/3 |  |  |  |  | mortality with involuntary movements |  |  |  |  |  |  |  |
| COc1ccc(-c2nc3ccccc3s2)cc1OCc1nnc(-c2cc([N+](=O)[O-])cc([N+](=O)[O-])c2O)o1 [6j, 2-[5-(5-Benzothiazol-2-yl-2-methoxy-phenoxymethyl)-[1,3,4]oxadiazol-2-yl]-4,6-dinitro-phenol] | 0/3 | 0/3 | 0/3 | 0/3 |  |  |  |  |  | not depressants | 0.48% | 368.8 ± 2.63^ns | no neurotoxicity |  |  |  |
| COc1ccc(-c2nc3ccccc3s2)cc1OCc1nnc(-c2c(C)cccc2C)o1 [6k, 2-{3-[5-(2,6-Dimethylphenyl)-[1,3,4]oxadiazol-2-ylmethoxy]-4-methoxy-phenyl}-benzothiazole] | 0/3 | 0/3 | 0/3 | 1/3 |  |  |  |  | mortality with involuntary movements |  |  |  |  |  |  |  |
| COc1ccc(-c2nc3ccccc3s2)cc1OCc1nnc(-c2ccc(O)cc2)o1 [6l, 4-[5-(5-Benzothiazol-2-yl-2-methoxy-phenoxymethyl)-[1,3,4]oxadiazol-2-yl]-phenol] | 0/3 | 0/3 | 0/3 | 0/3 |  |  |  |  |  | not depressants | 0.73% | 375.8 ± 3.65^ns | no neurotoxicity |  |  |  |
| COc1ccc(-c2nc3ccccc3s2)cc1OCc1nnc(-c2ccc(N(C)C)cc2)o1 [6m, {4-[5-(5-Benzothiazol-2-yl-2-methoxy-phenoxymethyl)-[1,3,4]oxadiazol-2-yl]-phenyl}-dimethylamine] | 0/3 | 0/3 | 0/3 | 0/3 | failed to exhibit activity |  |  |  |  |  |  |  |  |  |  |  |
| COc1ccc(-c2nc3ccccc3s2)cc1OCc1nnc(-c2c(OC)cccc2OC)o1 [6n, 2-{3-[5-(2,6-Dimethoxyphenyl)-[1,3,4]oxadiazol-2-ylmethoxy]-4-methoxy-phenyl}benzothiazole] | 0/3 | 0/3 | 0/3 | 0/3 |  |  |  |  |  |  |  |  |  |  |  |  |
| CN1C(=O)CN=C(c2ccccc2)c2cc(Cl)ccc21 [diazepam, reference compound] |  |  |  |  |  |  |  |  |  |  |  |  |  | 80.4% | 74.6 ± 2.65 |  |
| CCC1(c2ccccc2)C(=O)NC(=O)NC1=O [phenobarbital, reference compound] | 0/3 | 0/3 | 0/3 | 0/3 |  | 100 mg/kg | 300 mg/kg |  |  |  |  |  |  |  |  | 100 mg/kg |
| O=C1NC(=O)C(c2ccccc2)(c2ccccc2)N1 [phenytoin, reference compound] | 0/3 | 0/3 | 0/3 | 0/3 |  | 100 mg/kg | 100 mg/kg |  |  |  |  |  |  |  |  |  |
